Results collected from several papers.
Compare with care: the assays were run in different laboratories.
Target: Serine/threonine-protein kinase PknB (pknB, Mycobacterium tuberculosis, UniProt P9WI81)

Compound | observed | technique | concentration | quantity | result
C[C@@H]1CN(c2cc(-c3n[nH]c4ccc(OC5(C)CC5)cc34)ncn2)C[C@H](C)O1 | cell-free assay | competition with immobilised ligand | 0.1 µM | remaining binding | 95%
CC1CCCN1c1nccc(-c2cnn3ncccc23)n1 (centres unmarked) | binding |  | 1 µM | remaining binding | 100%
Cc1ccc(C(=O)Nc2ccc(CN3CCN(C)CC3)c(C(F)(F)F)c2)cc1C#Cc1cnc2cccnn12 | cell-free assay |  | 23.5 nM | remaining signal | 98%
COc1cc(Nc2ncc(F)c(Nc3ccc4c(n3)NC(=O)C(C)(C)O4)n2)cc(OC)c1OC | binding | competition with immobilised ligand | 10 µM | inhibition | 46%
Nc1ncnc2occ(-c3ccc(NC(=O)Nc4cc(C(F)(F)F)ccc4F)cc3)c12 | cell-free assay |  | 20 µM | remaining signal | 66%
C[C@H](c1ccnc(Nc2nc3ccc(-c4cc(N(C)C)ncn4)cc3[nH]2)c1)N1CCN(C(=O)CC(F)(F)F)CC1 | cell-free assay | competition with immobilised ligand | 0.1 µM | remaining binding | 91%
CN(C)c1nccc(-c2cnn3ncccc23)n1 | binding |  | 1 µM | remaining binding | 76%
Nc1ncc(-c2nc(N3CCOCC3)nc(N3CCOCC3)n2)c(C(F)F)n1 | cell-free assay |  | 10 µM | remaining signal | 66%
